# In PMC7134392 (ChemMedChem, 2018):
# What was measured:
# RAW264.7 cells = assay: Toxicity; format: cell-based; details: read-out: IC50 Toxicity (Tox.), Alamar blue cell viability
# How it was run: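 RAW264.7 cells were grown in RPMI 1640 with 10% FCS, 50 μM 2-mercaptoethanol and penicillin/streptomycin. Cells were seeded at 50,000 per well in phenol-red-free medium ≥12 h beforehand. In the TNFα assay setting, cells were dosed with test compound from 50 μM to 0.023 μM (three-fold steps) or DMSO. Viability was read by Alamar blue. Means ± SD are from 3 independent experiments.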
# [1] = target: T1, full-length human estrogen receptor α (Homo sapiens, UniProt P03372); assay: Competitive radiometric ligand binding assay, ERα; details: relative binding affinity, estradiol = 100; single determinations for RBA < 0.01
# T1 sequence (P03372 1-595): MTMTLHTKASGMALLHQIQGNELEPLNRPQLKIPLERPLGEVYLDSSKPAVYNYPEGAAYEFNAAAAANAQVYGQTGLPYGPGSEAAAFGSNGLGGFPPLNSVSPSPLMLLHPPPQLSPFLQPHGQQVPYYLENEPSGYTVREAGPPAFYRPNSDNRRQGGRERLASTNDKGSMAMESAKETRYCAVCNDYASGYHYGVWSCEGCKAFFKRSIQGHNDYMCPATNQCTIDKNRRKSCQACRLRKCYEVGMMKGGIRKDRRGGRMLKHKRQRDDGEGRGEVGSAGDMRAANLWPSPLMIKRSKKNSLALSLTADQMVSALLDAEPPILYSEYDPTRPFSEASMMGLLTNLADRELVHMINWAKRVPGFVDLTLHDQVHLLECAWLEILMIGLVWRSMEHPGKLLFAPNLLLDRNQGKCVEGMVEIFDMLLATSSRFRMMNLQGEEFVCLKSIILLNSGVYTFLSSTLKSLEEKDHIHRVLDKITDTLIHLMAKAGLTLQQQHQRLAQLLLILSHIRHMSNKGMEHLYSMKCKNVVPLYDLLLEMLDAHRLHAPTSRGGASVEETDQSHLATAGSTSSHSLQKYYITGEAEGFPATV
# [2] = target: full-length human estrogen receptor β (Homo sapiens, UniProt Q92731); assay: Competitive radiometric ligand binding assay, ERβ; details: relative binding affinity, estradiol = 100; single determinations for RBA < 0.01
# How it was run: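 Full-length human ERβ incubated with radiolabelled estradiol tracer and competing test compound on ice for 18–24 h. Receptor-bound tracer was adsorbed onto hydroxyapatite, washed with buffer, and counted by scintillation. Affinity was expressed as RBA relative to estradiol = 100. Most values are the average of 2–3 determinations ± SD.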
# full-length human estrogen receptor β, sequence (Q92731 whole entry): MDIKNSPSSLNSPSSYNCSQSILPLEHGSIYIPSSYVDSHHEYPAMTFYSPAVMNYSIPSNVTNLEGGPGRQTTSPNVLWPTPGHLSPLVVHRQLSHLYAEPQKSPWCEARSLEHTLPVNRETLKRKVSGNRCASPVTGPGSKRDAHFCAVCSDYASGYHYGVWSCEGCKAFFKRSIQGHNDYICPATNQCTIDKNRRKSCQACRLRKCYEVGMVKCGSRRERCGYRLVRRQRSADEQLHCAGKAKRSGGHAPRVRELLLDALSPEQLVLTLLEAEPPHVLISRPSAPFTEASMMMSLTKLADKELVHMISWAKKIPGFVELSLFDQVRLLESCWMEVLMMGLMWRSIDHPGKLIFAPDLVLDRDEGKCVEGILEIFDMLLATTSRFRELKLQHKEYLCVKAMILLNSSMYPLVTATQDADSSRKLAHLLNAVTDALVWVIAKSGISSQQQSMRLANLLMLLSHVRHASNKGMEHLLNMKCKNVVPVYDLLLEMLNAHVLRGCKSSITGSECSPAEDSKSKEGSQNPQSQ
structure (smiles),measurement,setting,value
"Cc1c(-c2ccc(O)cc2)nn(-c2ccc(O)cc2)c1-c1ccc(OCCN2CCCCC2)cc1 [Compound 1, methyl-piperidino-pyrazole]",IC50,RAW264.7 cells,11.5 ± 2.4 µM
same,RBA ERα,[1],12.0 ± 2.0
same,RBA ERβ,[2],0.05 ± 0.01
